According to publication PMC3575599 (Cell reports, 2013):
“Also recorded” adds a separate entry of the source.

How the values were obtained:
mefs = assay: Proliferation of mefs with dox-inducible Chd5 or PHD-mutants; format: cell-based, mouse; settings: for effect on mef proliferation: dox-induced (0.2 μg/ml dox) vs untreated
Summary of the method: (§1)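 Mouse Chd5 (wild-type or PHD point mutants) is introduced by retrovirus in a dox-inducible vector, with SK-N-AS cells stably expressing rtTA. Mefs are seeded at 5 × 10^4 cells per 6 cm dish and SK-N-AS at 2.5 × 10^4 cells. Cells grow in DMEM with 100 μg/ml hygromycin B and 0.5 μg/ml puromycin, ±0.2 μg/ml dox. Cells are counted over days in triplicate (Coulter counter or crystal violet); mean ± S.D., two-tailed t-test.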

[1] = test system: Chd5 target gene expression; assay: qRT-PCR of Chd5 target genes in mefs; format: cell-based, mouse; settings: qRT-PCR normalized with actin, with (+) vs without (−) dox
SK-N-AS cells [2] = assay: Proliferation of SK-N-AS cells with dox-inducible Chd5 or PHD-mutants; format: cell-based, human; settings: for reduction of SK-N-AS proliferation: dox-induced; for effect on SK-N-AS proliferation: dox-induced (0.2 μg/ml dox) vs untreated
Summary of the method: as §1

SK-N-AS cells [3] = assay: Differentiation of SK-N-AS cells; format: cell-based, human; settings: for cell morphology / differentiation: SK-N-AS, dox-inducible expression; for MAP2 expression: immunofluorescence, neuronal marker MAP2
H3 peptide = format: binding; settings: nuclear extracts from mefs; anti-Flag immunoblot
unmodified H3 = format: binding; settings: purified Chd5-PHDs or nuclear lysates expressing Flag-tagged Chd5; unmodified H3 peptides
H3K4me0 peptide = assay: Peptide pull-down with recombinant wild-type and mutant PHDs or individual PHDs; format: binding; settings: biotinylated histone peptides; recombinant PHDs of Chd5
SK-N-AS cells [4] = assay: Tumor growth of SK-N-AS cells injected subcutaneously into athymic nude mice; format: in vivo, human; settings: SK-N-AS cells s.c., dox-diet
Summary of the method: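 SK-N-AS cells carry rtTA plus dox-inducible vector, wild-type or PHD-mutant Chd5. 1.6 × 10^6 cells mixed with Matrigel are injected s.c. into irradiated athymic nude mice. One cohort gets normal diet; the other gets dox diet from two days before injection onward. A blinded observer measures tumours. Read-outs are fold increase in tumour volume over 17 days (mean ± S.E.M.) and percentage change, dox-treated versus untreated.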

[5] = test system: recombinant tandem PHDs of Chd5; assay: Biotinylated histone peptide pull-down with recombinant Chd5 PHDs; format: binding, mouse; settings: biotinylated histone peptides; in vitro pull-down
chromatin = assay: Chromatin fractions from cells expressing Flag-tagged Chd5; format: cell-based

Row | Molecule | effect on mef proliferation (mefs) | effect on Chd5 target gene expression in mefs [1] | cell morphology / differentiation (SK-N-AS cells [3]) | binding to H3K4me0 peptide (pull-down) (H3K4me0 peptide) | also measured
1 | C[C@H]1c2cccc(O)c2C(=O)C2=C(O)[C@]3(O)C(=O)C(C(N)=O)=C(O)[C@@H](N(C)C)[C@@H]3[C@@H](O)[C@@H]21 [doxycycline, reference compound] | no significant effect |  |  |  | 
2 | C432W: Chd5 mutant compromised for H3 binding | defective in their ability to inhibit proliferation | not able to inhibit expression of Chd5-bound loci |  |  | 
3 | D346A/D434A: Chd5 double mutant, PHD1-D346A and PHD2-D434A | fail to do so | fail to do so |  |  | 
4 | D346A: Chd5-PHD1 single amino acid mutant; H3-binding-competent | inhibited proliferation to an extent comparable to that of wild-type Chd5; also recorded: inhibit proliferation | repress target gene expression; also recorded: inhibit expression of several Chd5-bound genes | intermediate differentiation phenotype | binds the H3K4me0 peptide | reduction of SK-N-AS proliferation (SK-N-AS cells [2]): about 17%; effect on SK-N-AS proliferation (SK-N-AS cells [2]): inhibited proliferation; effect on SK-N-AS proliferation (SK-N-AS cells [2]; listed as Chd5-PHD1-D346A): inhibits cellular proliferation; effect on mef proliferation (mefs; listed as Chd5-PHD1-D346A): inhibits cellular proliferation; cell morphology / differentiation (SK-N-AS cells [3]; listed as Chd5-D346A): partially-differentiated morphology; pull-down by H3 peptide of Flag-tagged Chd5 (H3 peptide): are pulled down by H3 peptide; relative efficiency of H3 binding (unmodified H3): bind H3 more efficiently than PHD1-D361A, PHD2-D434A, and PHD2-D415A
5 | D361A: Chd5-PHD1 single amino acid mutant compromised for H3 binding | defective in their ability to inhibit proliferation | fail to do so; also recorded: not able to inhibit expression of Chd5-bound loci | classic stem-like neuroblastoma morphology with proliferative foci | compromised binding | effect on tumor growth (SK-N-AS cells [4]): failed to reduce tumor growth; effect on SK-N-AS proliferation (SK-N-AS cells [2]): no such effects are observed; effect on mef proliferation (mefs; listed as Chd5-PHD1-D361A): fail to do so; MAP2 expression (SK-N-AS cells [3]): lower expression
6 | D415A: Chd5 mutant compromised for H3 binding | defective in their ability to inhibit proliferation |  |  |  | 
7 | D434A: Chd5-PHD2 single amino acid mutant compromised for H3 binding | defective in their ability to inhibit proliferation | fail to do so; also recorded: not able to inhibit expression of Chd5-bound loci | classic stem-like neuroblastoma morphology with proliferative foci | compromised binding | effect on tumor growth (SK-N-AS cells [4]): failed to reduce tumor growth; effect on mef proliferation (mefs; listed as Chd5-PHD2-D434A): fail to do so; MAP2 expression (SK-N-AS cells [3]): lower expression
8 | G355A: Chd5 mutant compromised for H3 binding | defective in their ability to inhibit proliferation | not able to inhibit expression of Chd5-bound loci |  |  | 
9 | PHD1: individual PHD of Chd5, PHD1 (345–403) (QDYCEVCQQGGEIILCDTCPRAYHLVCLDPELEKAPEGKWSCPHCEKEGIQWEPKDDDE; PHD1; UniProt A2A8L1 345-403, looked up, fragment) |  |  |  | same binding preference for H3K4me0 | 
10 | PHD2: individual PHD of Chd5, PHD2 (408–465) (GGCEEEEDDHMEFCRVCKDGGELLCCDACPSSYHLHCLNPPLPEIPNGEWLCPRCTCP; PHD2; UniProt A2A8L1 408-465, looked up, fragment) |  |  |  | same binding preference for H3K4me0; also recorded: highest affinity | 
11 | W384A: H3-binding-competent Chd5-PHD mutant | inhibited proliferation to an extent comparable to that of wild-type Chd5; also recorded: inhibit proliferation | inhibit expression of several Chd5-bound genes |  |  | 
12 | unmodified H3 (1–21) peptide: biotinylated histone H3 (1–21) peptide |  |  |  |  | binding to recombinant tandem PHDs of Chd5 (pull-down) [5]: bind
13 | wild-type Chd5: full-length mouse Chd5 (chromodomain helicase DNA-binding protein 5) | inhibited proliferation; also recorded: inhibits cellular proliferation | repress target gene expression | flat epithelial-like morphology; also recorded: differentiated cellular morphology |  | effect on tumor growth (SK-N-AS cells [4]): reduces tumorigenesis in vivo much more efficiently; reduction of SK-N-AS proliferation (SK-N-AS cells [2]): about 17%; effect on SK-N-AS proliferation (SK-N-AS cells [2]): inhibited proliferation; also recorded: inhibits cellular proliferation; inhibition of proliferation in mefs (mefs; dox-induced, see Figure 3A): 54%; MAP2 expression (SK-N-AS cells [3]): increased expression; also recorded: increase in MAP2 expression; pull-down by H3 peptide of Flag-tagged Chd5 (H3 peptide): are pulled down by H3 peptide; association with chromatin (chromatin): associated with chromatin; effect on Chd5 target gene expression in mefs ([1]; listed as Chd5): inhibits expression of the oncogenic PcG protein Bmi1
